In ChEMBL document CHEMBL1143389, “Synthesis, structure and antibacterial activity of new 2-(1-(2-(substituted-phenyl)-5-methyloxazol-4-yl)-3-(2-substitued-phenyl)-4,5-dihydro-1H-pyrazol-5-yl)-7-substitued-1,2,3,4-tetrahydroisoquinoline derivatives” (Bioorg Med Chem, 2009):
≈ marks a conversion by molar mass, not a printed value.

Test system: Staphylococcus aureus
Test: Antimicrobial activity against Staphylococcus aureus ATCC 6538 after 24 hrs by MTT assay
Conditions: ATCC 6538, 24 h

Row | MIC | SMILES
1 | 3.12 µg/mL (≈ 5.99 µM) | Cc1oc(-c2ccccc2F)nc1N1N=C(c2ccc(Cl)cc2Cl)CC1N1CCc2ccccc2C1 (stereo not drawn)
2 | 3.12 µg/mL (≈ 5.9 µM) | C=Cc1ccccc1-c1nc(N2N=C(c3ccc(Cl)cc3Cl)CC2N2CCc3ccccc3C2)c(C)o1 (stereo not drawn)
3 | 6.25 µg/mL (≈ 12.8 µM) | Cc1oc(-c2ccc(F)cc2F)nc1N1N=C(c2ccccc2F)CC1N1CCc2ccccc2C1 (stereo not drawn)
4 | 12.5 µg/mL (≈ 27.1 µM) | C=Cc1ccccc1-c1nc(N2N=C(c3ccccc3)CC2N2CCc3ccccc3C2)c(C)o1 (stereo not drawn)
5 | 6.25 µg/mL (≈ 12 µM) | Cc1oc(-c2ccccc2F)nc1N1N=C(c2ccccc2C(F)(F)F)CC1N1CCc2ccccc2C1 (stereo not drawn)
6 | 6.25 µg/mL (≈ 11.6 µM) | Cc1oc(-c2ccc(F)cc2F)nc1N1N=C(c2ccccc2C(F)(F)F)CC1N1CCc2ccccc2C1 (stereo not drawn)
7 | 6.25 µg/mL (≈ 11.2 µM) | C=Cc1ccccc1-c1nc(N2N=C(c3ccccc3C(F)(F)F)CC2N2CCc3ccc(OC)cc3C2)c(C)o1 (stereo not drawn)
8 | 1.56 µg/mL (≈ 2.97 µM) | C=Cc1ccccc1-c1nc(N2N=C(c3ccc(-c4ccco4)cc3)CC2N2CCc3ccccc3C2)c(C)o1 (stereo not drawn)
9 | 1.56 µg/mL (≈ 2.74 µM) | COc1ccc2c(c1)CN(C1CC(c3ccc(Cl)cc3Cl)=NN1c1nc(-c3ccc(F)cc3F)oc1C)CC2 (stereo not drawn)
10 | 3.12 µg/mL (≈ 5.59 µM) | C=Cc1ccccc1-c1nc(N2N=C(c3ccc(Cl)cc3Cl)CC2N2CCc3ccc(OC)cc3C2)c(C)o1 (stereo not drawn)
11 | 50 µg/mL (≈ 98.3 µM) | C=Cc1ccccc1-c1nc(N2N=C(c3ccccc3F)CC2N2CCc3ccc(OC)cc3C2)c(C)o1 (stereo not drawn)

Test system: Pseudomonas fluorescens
Test: Antimicrobial activity against Pseudomonas fluorescens ATCC 13525 after 24 hrs by MTT assay
Conditions: ATCC 13525, 24 h

Row | MIC | SMILES
12 | > 50 µg/mL | Cc1oc(-c2ccccc2F)nc1N1N=C(c2ccc(Cl)cc2Cl)CC1N1CCc2ccccc2C1 (stereo not drawn)
13 | 50 µg/mL (≈ 94.4 µM) | C=Cc1ccccc1-c1nc(N2N=C(c3ccc(Cl)cc3Cl)CC2N2CCc3ccccc3C2)c(C)o1 (stereo not drawn)
14 | 25 µg/mL (≈ 51.2 µM) | Cc1oc(-c2ccc(F)cc2F)nc1N1N=C(c2ccccc2F)CC1N1CCc2ccccc2C1 (stereo not drawn)
15 | 12.5 µg/mL (≈ 27.1 µM) | C=Cc1ccccc1-c1nc(N2N=C(c3ccccc3)CC2N2CCc3ccccc3C2)c(C)o1 (stereo not drawn)
16 | 50 µg/mL (≈ 96.1 µM) | Cc1oc(-c2ccccc2F)nc1N1N=C(c2ccccc2C(F)(F)F)CC1N1CCc2ccccc2C1 (stereo not drawn)
17 | 12.5 µg/mL (≈ 23.2 µM) | Cc1oc(-c2ccc(F)cc2F)nc1N1N=C(c2ccccc2C(F)(F)F)CC1N1CCc2ccccc2C1 (stereo not drawn)
18 | 3.12 µg/mL (≈ 5.59 µM) | C=Cc1ccccc1-c1nc(N2N=C(c3ccccc3C(F)(F)F)CC2N2CCc3ccc(OC)cc3C2)c(C)o1 (stereo not drawn)
19 | 50 µg/mL (≈ 94.9 µM) | C=Cc1ccccc1-c1nc(N2N=C(c3ccc(-c4ccco4)cc3)CC2N2CCc3ccccc3C2)c(C)o1 (stereo not drawn)
20 | 50 µg/mL (≈ 87.8 µM) | COc1ccc2c(c1)CN(C1CC(c3ccc(Cl)cc3Cl)=NN1c1nc(-c3ccc(F)cc3F)oc1C)CC2 (stereo not drawn)
21 | > 50 µg/mL | C=Cc1ccccc1-c1nc(N2N=C(c3ccc(Cl)cc3Cl)CC2N2CCc3ccc(OC)cc3C2)c(C)o1 (stereo not drawn)
22 | 50 µg/mL (≈ 98.3 µM) | C=Cc1ccccc1-c1nc(N2N=C(c3ccccc3F)CC2N2CCc3ccc(OC)cc3C2)c(C)o1 (stereo not drawn)

Biological target: not listed separately
Test: Inhibition of Bacillus subtilis DNA gyrase
Conditions: not given
Outline: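 Gyrase purified from B. subtilis cells at 0–4 °C. Cells were lysed with lysozyme in HEPES-KOH pH 8.0/sucrose/Mg acetate/DTT/PMSF for 2.5 h, then treated with KCl–Brij. The cleared lysate at 0.2 M KCl went onto a column, eluted with ATP–Mg acetate–KCl, then high KCl, then urea, and was dialyzed to 0.05 M KCl. The read-out was DNA supercoiling activity.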

Row | IC50 | SMILES
23 | 1 µg/mL (≈ 1.92 µM) | Cc1oc(-c2ccccc2F)nc1N1N=C(c2ccc(Cl)cc2Cl)CC1N1CCc2ccccc2C1 (stereo not drawn)
24 | 0.25 µg/mL (≈ 0.439 µM) | COc1ccc2c(c1)CN(C1CC(c3ccc(Cl)cc3Cl)=NN1c1nc(-c3ccc(F)cc3F)oc1C)CC2 (stereo not drawn)

Test system: Escherichia coli
Test: Antimicrobial activity against Escherichia coli after 24 hrs by MTT assay
Conditions: not given

Row | MIC | SMILES
25 | 50 µg/mL (≈ 95.9 µM) | Cc1oc(-c2ccccc2F)nc1N1N=C(c2ccc(Cl)cc2Cl)CC1N1CCc2ccccc2C1 (stereo not drawn)
26 | > 50 µg/mL | C=Cc1ccccc1-c1nc(N2N=C(c3ccc(Cl)cc3Cl)CC2N2CCc3ccccc3C2)c(C)o1 (stereo not drawn)
27 | 25 µg/mL (≈ 51.2 µM) | Cc1oc(-c2ccc(F)cc2F)nc1N1N=C(c2ccccc2F)CC1N1CCc2ccccc2C1 (stereo not drawn)
28 | 12.5 µg/mL (≈ 27.1 µM) | C=Cc1ccccc1-c1nc(N2N=C(c3ccccc3)CC2N2CCc3ccccc3C2)c(C)o1 (stereo not drawn)
29 | 50 µg/mL (≈ 96.1 µM) | Cc1oc(-c2ccccc2F)nc1N1N=C(c2ccccc2C(F)(F)F)CC1N1CCc2ccccc2C1 (stereo not drawn)
30 | 25 µg/mL (≈ 46.4 µM) | Cc1oc(-c2ccc(F)cc2F)nc1N1N=C(c2ccccc2C(F)(F)F)CC1N1CCc2ccccc2C1 (stereo not drawn)
31 | 50 µg/mL (≈ 89.5 µM) | C=Cc1ccccc1-c1nc(N2N=C(c3ccccc3C(F)(F)F)CC2N2CCc3ccc(OC)cc3C2)c(C)o1 (stereo not drawn)
32 | > 50 µg/mL | C=Cc1ccccc1-c1nc(N2N=C(c3ccc(-c4ccco4)cc3)CC2N2CCc3ccccc3C2)c(C)o1 (stereo not drawn)
33 | 50 µg/mL (≈ 87.8 µM) | COc1ccc2c(c1)CN(C1CC(c3ccc(Cl)cc3Cl)=NN1c1nc(-c3ccc(F)cc3F)oc1C)CC2 (stereo not drawn)
34 | 50 µg/mL (≈ 89.4 µM) | C=Cc1ccccc1-c1nc(N2N=C(c3ccc(Cl)cc3Cl)CC2N2CCc3ccc(OC)cc3C2)c(C)o1 (stereo not drawn)
35 | 50 µg/mL (≈ 98.3 µM) | C=Cc1ccccc1-c1nc(N2N=C(c3ccccc3F)CC2N2CCc3ccc(OC)cc3C2)c(C)o1 (stereo not drawn)

Biological target: DNA gyrase (Staphylococcus aureus, UniProt P0A0K8+P20831)
Test: Inhibition of Staphylococcus aureus DNA gyrase
Assay type: protein-complex assay
Conditions: not given

Row | IC50 | SMILES
36 | 10.5 µM | Cc1oc(-c2ccccc2F)nc1N1N=C(c2ccc(Cl)cc2Cl)CC1N1CCc2ccccc2C1 (stereo not drawn)
37 | 0.878 µM | COc1ccc2c(c1)CN(C1CC(c3ccc(Cl)cc3Cl)=NN1c1nc(-c3ccc(F)cc3F)oc1C)CC2 (stereo not drawn)

Test system: Bacillus subtilis
Test: Antimicrobial activity against Bacillus subtilis ATCC 6633 after 24 hrs by MTT assay
Assay type: functional
Conditions: ATCC 6633, 24 h
Outline: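 Mueller-Hinton medium (casein hydrolysate, soluble starch, beef extract). Compounds were serially diluted in DMSO in medium, with an inoculum of about 10⁵ cfu/mL, and incubated at 37 °C for 24 h. MIC was read visually. MTT (2 mg/mL in PBS, pH 7.4) was then added for 4–5 h at room temperature. Dye was extracted with isopropanol containing 5% 1 mol/L HCl for 12 h, and OD was read at 550 nm.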

Row | MIC | SMILES
38 | 3.12 µg/mL (≈ 5.99 µM) | Cc1oc(-c2ccccc2F)nc1N1N=C(c2ccc(Cl)cc2Cl)CC1N1CCc2ccccc2C1 (stereo not drawn)
39 | 6.25 µg/mL (≈ 11.8 µM) | C=Cc1ccccc1-c1nc(N2N=C(c3ccc(Cl)cc3Cl)CC2N2CCc3ccccc3C2)c(C)o1 (stereo not drawn)
40 | 25 µg/mL (≈ 51.2 µM) | Cc1oc(-c2ccc(F)cc2F)nc1N1N=C(c2ccccc2F)CC1N1CCc2ccccc2C1 (stereo not drawn)
41 | 12.5 µg/mL (≈ 27.1 µM) | C=Cc1ccccc1-c1nc(N2N=C(c3ccccc3)CC2N2CCc3ccccc3C2)c(C)o1 (stereo not drawn)
42 | 12.5 µg/mL (≈ 24 µM) | Cc1oc(-c2ccccc2F)nc1N1N=C(c2ccccc2C(F)(F)F)CC1N1CCc2ccccc2C1 (stereo not drawn)
43 | 12.5 µg/mL (≈ 23.2 µM) | Cc1oc(-c2ccc(F)cc2F)nc1N1N=C(c2ccccc2C(F)(F)F)CC1N1CCc2ccccc2C1 (stereo not drawn)
44 | 6.25 µg/mL (≈ 11.2 µM) | C=Cc1ccccc1-c1nc(N2N=C(c3ccccc3C(F)(F)F)CC2N2CCc3ccc(OC)cc3C2)c(C)o1 (stereo not drawn)
45 | 3.12 µg/mL (≈ 5.93 µM) | C=Cc1ccccc1-c1nc(N2N=C(c3ccc(-c4ccco4)cc3)CC2N2CCc3ccccc3C2)c(C)o1 (stereo not drawn)
46 | 0.78 µg/mL (≈ 1.37 µM) | COc1ccc2c(c1)CN(C1CC(c3ccc(Cl)cc3Cl)=NN1c1nc(-c3ccc(F)cc3F)oc1C)CC2 (stereo not drawn)
47 | 3.12 µg/mL (≈ 5.59 µM) | C=Cc1ccccc1-c1nc(N2N=C(c3ccc(Cl)cc3Cl)CC2N2CCc3ccc(OC)cc3C2)c(C)o1 (stereo not drawn)
48 | 12.5 µg/mL (≈ 24.6 µM) | C=Cc1ccccc1-c1nc(N2N=C(c3ccccc3F)CC2N2CCc3ccc(OC)cc3C2)c(C)o1 (stereo not drawn)
